Results published in EPA's CvTdb concentration-time database.

Key:
[1] = tested on: Rat; assay: concentration in plasma after dosing
[2] = tested on: human; assay: concentration in blood after dosing; negative times count back from the end of exposure; settings: dosed: trichloroethylene, inhalation
How it was run: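 Sampling and analytical methods are those of each source and frequently went unreported. The concentration-versus-time and amount-versus-time points were compiled from published in vivo toxicokinetic studies and two structured collections. Most were digitised from plot screenshots with WebPlotDigitizer, with others copied from tables, in the reported units.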

CCC1(c2ccccc2)C(=O)NCNC1=O [Primidone]
concentration in plasma [ng/mL], [1], dosed: Primidone, oral
Settings	0.25 h	0.5 h	1.5 h	3 h	6 h	9 h	12 h	18 h	22 h
30 mg/kg, Female, F344	18100	–	23900	24900	11900	5700	2200	500	–
30 mg/kg, Male, F344	8900	–	10000	6700	500	–	–	–	–
80 mg/kg, Female, F344	16900	40000	48800	75900	36400	23400	12600	3600	400
80 mg/kg, Female, Harlan Sprague-Dawley	9900	27200	–	–	–	–	1500	–	–
80 mg/kg, Male, F344	–	–	34700	37100	14000	4000	–	–	–
130 mg/kg, Female, F344	–	19600	78900	53300	24600	53800	5500	–	100
130 mg/kg, Female, Harlan Sprague-Dawley	–	–	51900	–	–	–	–	–	–
130 mg/kg, Male, F344	–	–	51500	–	22800	9000	–	–	–
130 mg/kg, Male, Harlan Sprague Dawley	–	55100	–	100000	–	–	22300	–	–

O=C(O)COc1ccc(Cl)cc1Cl [2,4-Dichlorophenoxyacetic acid]
[1], dosed: 2,4-Dichlorophenoxyacetic acid, Male, Sprague-Dawley
Settings	concentration in plasma [ng/mL]
0.25 h, 2.0 mg/kg, iv	12200
0.25 h, 7.0 mg/kg, oral	9670
0.5 h, 2.0 mg/kg, iv	7630
0.5 h, 7.0 mg/kg, oral	4670
0.75 h, 2.0 mg/kg, iv	4750
2 h, 2.0 mg/kg, iv	376
2 h, 7.0 mg/kg, oral	6510
2.5 h, 2.0 mg/kg, iv	2040
2.5 min, 2.0 mg/kg, iv	24800
2.5 min, 7.0 mg/kg, oral	9340
3 h, 2.0 mg/kg, iv	863
3 h, 7.0 mg/kg, oral	3570
3.5 h, 2.0 mg/kg, iv	858
4 h, 2.0 mg/kg, iv	482
4 h, 7.0 mg/kg, oral	7740
5 h, 7.0 mg/kg, oral	4720
6 h, 7.0 mg/kg, oral	472
10 min, 2.0 mg/kg, iv	14100
10 min, 7.0 mg/kg, oral	12500

c1ccncc1 [Pyridine]
concentration in plasma [ng/mL], [1], dosed: Pyridine
Settings	iv	oral
0.05 h, 5 mg/kg, Male, F344	5520	–
0.25 h, 5 mg/kg, Male, F344	2430	–
0.25 h, 10 mg/kg, Male, F344	4140	–
0.5 h, 5 mg/kg, Male, F344	3550	2630
0.5 h, 25 mg/kg, Male, F344	–	16500
1 h, 5 mg/kg, Male, F344	–	2900
1 h, 25 mg/kg, Female, Harlan Sprague-Dawley	–	18800
2 h, 5 mg/kg, Male, F344	2390	2920
2 h, 10 mg/kg, Male, F344	185	–
2 h, 25 mg/kg, Female, Harlan Sprague-Dawley	–	15700
2 min, 10 mg/kg, Male, F344	4390	716
4 h, 5 mg/kg, Male, F344	2090	2610
4 h, 25 mg/kg, Male, F344	–	15000
5 min, 5 mg/kg, Male, F344	–	1700
5 min, 10 mg/kg, Male, F344	2280	–
5 min, 25 mg/kg, Male, F344	–	5570
6 h, 5 mg/kg, Male, F344	1640	1550
6 h, 25 mg/kg, Male, F344	–	15300
8 h, 5 mg/kg, Male, F344	1620	1070
8 h, 25 mg/kg, Female, Harlan Sprague-Dawley	–	15400
9 h, 5 mg/kg, Male, F344	–	1280
10 min, 10 mg/kg, Male, F344	–	3820
11 h, 5 mg/kg, Male, F344	–	659
14 h, 25 mg/kg, Female, Harlan Sprague-Dawley	–	10000
20 h, 25 mg/kg, Male, F344	–	2910
20 min, 10 mg/kg, Female, Harlan Sprague-Dawley	–	2720
20 min, 10 mg/kg, Male, F344	3160	–
24 h, 25 mg/kg, Male, F344	–	1640
40 h, 100 mg/kg, Male, F344	–	11600
40 min, 10 mg/kg, Female, Harlan Sprague-Dawley	–	2560
50 min, 10 mg/kg, Male, F344	3220	–

C=CCc1ccc(OC)c(OC)c1 [Methyleugenol]
concentration in plasma [ng/mL], [1], dosed: Methyleugenol, 37 mg/kg
Settings	Female	Male
0.25 h, iv, F344	7960	7180
0.5 h, iv, F344	2470	2440
0.5 h, oral, F344/N	27.3	282
0.75 h, iv, F344	1100	3230
1 h, oral, F344/N	–	243
1.5 h, iv, F344	684	610
1.5 h, oral, F344/N	–	39.6
2 h, oral, F344/N	–	17.4
2 min, iv, F344	57800	32200
2 min, oral, F344/N	29.2	35.1
3 h, iv, F344	215	232
3 h, oral, F344/N	–	12.4
4 h, oral, F344/N	–	17.8
5 h, oral, F344/N	–	15.6
5 min, iv, F344	27400	26700
5 min, oral, F344/N	108	81.2
6 h, iv, F344	–	175
8 h, oral, F344/N	17.8	6.71
10 min, oral, F344/N	345	369
20 min, oral, F344/N	267	233

OCC(Cl)(Cl)Cl [trichloroethanol]
concentration in blood [mg/kg], [2], duration: 2 hr - 20 min
Settings	0 h	0.5 h	1 h	1.5 h	2 h	21 h
1348 mg	2.8	2.7	2.6	2.5	2.4	0.8
1681 mg	3	3.3	3.3	3.2	3.1	1
3907 mg	3.9	4.5	4.2	4.4	4.4	1.6

[2]
Settings	concentration in blood
-1.833 h, 1348 mg, duration: 2 hr - 20 min, during exposure	0.8 mg/kg
-1.833 h, 1681 mg, duration: 2 hr - 20 min, during exposure	0.7 mg/kg
-1.833 h, 3907 mg, duration: 2 hr - 20 min, during exposure	1.4 mg/kg
-1 h, 1348 mg, duration: 2 hr - 20 min, during exposure	1.3 mg/kg
-1 h, 1681 mg, duration: 2 hr - 20 min, during exposure	1.9 mg/kg
-1 h, 3907 mg, duration: 2 hr - 20 min, during exposure	2.2 mg/kg
-0.5 h, 1348 mg, duration: 2 hr - 20 min, during exposure	2.2 mg/kg
-0.5 h, 1681 mg, duration: 2 hr - 20 min, during exposure	2.1 mg/kg
-0.5 h, 3907 mg, duration: 2 hr - 20 min, during exposure	3.1 mg/kg
0 h, 100 ppm, duration: 6 hr, female	4110 ng/mL
18 h, 100 ppm, duration: 6 hr, female	2420 ng/mL
24 h, 100 ppm, duration: 6 hr, female	5640 ng/mL
42 h, 100 ppm, duration: 6 hr, female	2510 ng/mL
48 h, 100 ppm, duration: 6 hr, female	5750 ng/mL
66 h, 100 ppm, duration: 6 hr, female	3180 ng/mL
72 h, 100 ppm, duration: 6 hr, female	9060 ng/mL
90 h, 100 ppm, duration: 6 hr, female	5590 ng/mL
96 h, 100 ppm, duration: 6 hr, female	9010 ng/mL

Settings	concentration in blood [ng/mL]
[2], -6 h, 100 ppm, duration: 6 hr, female, during exposure	212
